We go through 5 compounds from ChEMBL document CHEMBL1124172 (J Med Chem, 1988).

Molecules are shown by their SMILES. Values after ≈ are worked out from the molar mass of the structure shown.

Experiment [1] relates to Mus musculus. As to the kind of experiment: In vivo antitumor activity against P388 Lymphocytic Leukemia in mice at 100 mg/kg expressed as T/C value w.r.t. compound 6. Type of experiment: functional.
In experiment [2] the test system is Mus musculus. As to the kind of experiment: In vivo antitumor activity against P388 Lymphocytic Leukemia measured as Survivors on day 5 at 200 mg/kg, w.r.t. compound 6; 5/6. Format: functional.
In experiment [3] the test system is Mus musculus. As to the kind of experiment: In vivo antitumor activity against P388 Lymphocytic Leukemia in mice at 400 mg/kg expressed as T/C value w.r.t. compound 6. Type of experiment: functional.
Experiment [4] relates to Mus musculus. As to the kind of experiment: In vivo antitumor activity against P388 Lymphocytic Leukemia in mice at 800 mg/kg expressed as T/C value w.r.t. compound 6. Format: functional.
The subject of experiment [5] is Mus musculus. The experiment in a line: In vivo antitumor activity against P388 Lymphocytic Leukemia in mice at 200 mg/kg expressed as T/C value w.r.t. compound 6. Type of experiment: functional.
The test system of experiment [6] is Mus musculus. As to the kind of experiment: In vivo antitumor activity against P388 Lymphocytic Leukemia measured as Survivors on day 5 at 800 mg/kg, w.r.t. compound 6; 6/6. Type of experiment: functional.
Experiment [7] deals with Mus musculus. The experiment in a line: In vivo antitumor activity against P388 Lymphocytic Leukemia measured as Survivors on day 5 at 400 mg/kg, w.r.t. compound 6; 6/6. Format: functional.
Experiment [8] has as its system Mus musculus. The experiment in a line: In vivo antitumor activity against P388 Lymphocytic Leukemia measured as Survivors on day 5 at 100 mg/kg, w.r.t. compound 6; 6/6. Type of experiment: functional.
In experiment [9] the test system is Mus musculus. As to the kind of experiment: In vivo antitumor activity against P388 Lymphocytic Leukemia measured as Survivors on day 5 at 8.88 mg/kg; 6/6. Format: functional.
For experiment [10], the system named is Mus musculus. The experiment in a line: In vivo antitumor activity against P388 Lymphocytic Leukemia in mice at 8.88 mg/kg expressed as T/C value. Format: functional.
Experiment [11] has as its system Mus musculus. As to the kind of experiment: In vivo antitumor activity against P388 Lymphocytic Leukemia in mice at 71 mg/kg expressed as T/C value. Type of experiment: functional.
Experiment [12] has as its system Mus musculus. The experiment in a line: In vivo antitumor activity against P388 Lymphocytic Leukemia in mice at 17.75 mg/kg expressed as T/C value. Format: functional.
Experiment [13] has as its system Mus musculus. As to the kind of experiment: In vivo antitumor activity against P388 Lymphocytic Leukemia measured as Survivors on day 5 at 17.75 mg/kg; 5/6. Format: functional.
Experiment [14] concerns Mus musculus. The experiment in a line: In vivo antitumor activity against P388 Lymphocytic Leukemia measured as Survivors on day 5 at 35.5 mg/kg; 6/6. Type of experiment: functional.
In experiment [15] the test system is Mus musculus. As to the kind of experiment: In vivo antitumor activity against P388 Lymphocytic Leukemia measured as Survivors on day 5 at 71 mg/kg; 5/6. Format: functional.
Experiment [16] has as its system Mus musculus. The experiment in a line: In vivo antitumor activity against P388 Lymphocytic Leukemia in mice at 35.5 mg/kg expressed as T/C value. Format: functional.
Experiment [17] deals with Mus musculus. The experiment in a line: Weight difference when tested in vivo for antitumor activity against P388 Lymphocytic Leukemia. Type of experiment: functional.
Experiment [18] relates to Mus musculus. As to the kind of experiment: In vivo antitumor activity against P388 Lymphocytic Leukemia measured as Survivors on day 5 at 11.50 mg/kg; 6/6. Type of experiment: functional. The conditions noted are these: dose 11.5 mg/kg.
The subject of experiment [19] is Mus musculus. As to the kind of experiment: In vivo antitumor activity against P388 Lymphocytic Leukemia in mice at 92 mg/kg expressed as T/C value. Type of experiment: functional.
The test system of experiment [20] is Mus musculus. The experiment in a line: In vivo antitumor activity against P388 Lymphocytic Leukemia measured as Survivors on day 5 at 46 mg/kg; 6/6. Type of experiment: functional.
For experiment [21], the system named is Mus musculus. As to the kind of experiment: In vivo antitumor activity against P388 Lymphocytic Leukemia in mice at 11.50 mg/kg expressed as T/C value. Format: functional. Conditions: dose 11.5 mg/kg.
Experiment [22] has as its system Mus musculus. As to the kind of experiment: In vivo antitumor activity against P388 Lymphocytic Leukemia in mice at 23 mg/kg expressed as T/C value. Type of experiment: functional.
Experiment [23] concerns Mus musculus. The experiment in a line: In vivo antitumor activity against P388 Lymphocytic Leukemia in mice at 46 mg/kg expressed as T/C value. Type of experiment: functional.
In experiment [24] the test system is Mus musculus. The experiment in a line: In vivo antitumor activity against P388 Lymphocytic Leukemia measured as Survivors on day 5 at 92 mg/kg; 6/6. Type of experiment: functional.
Experiment [25] deals with Mus musculus. As to the kind of experiment: In vivo antitumor activity against P388 Lymphocytic Leukemia measured as Survivors on day 5 at 23 mg/kg; 6/6. Format: functional.
Experiment [26] concerns Mus musculus. As to the kind of experiment: In vivo antitumor activity against P388 Lymphocytic Leukemia in mice at 187.5 mg/kg expressed as T/C value. Type of experiment: functional.
Experiment [27] has as its system A204. The experiment in a line: In vitro cytotoxicity against human A204 Rhabdomyosarcoma cell line. Type of experiment: functional, cell-based. An outline of the steps:
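A204 human rhabdomyosarcoma soft-agarose colony assay. 10^4 trypsin/EDTA-dissociated cells in 0.3% agarose over a 0.5% agarose base, in DMEM with 10% FCS, at 37 °C and 5% CO2. Compound was applied in an upper medium layer on day 1 for 24 h, then washed out. Colonies >60 µm were counted after 7–9 days by tetrazolium stain and image analysis. Quadruplicates with vehicle controls, at least four concentrations up to 100 or 1000 µg/mL. IC50 from a monoexponential least-squares fit over at least three preparations, mean ± SE.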

In experiment [28] the test system is Mus musculus. The experiment in a line: In vivo antitumor activity against P388 Lymphocytic Leukemia measured as Survivors on day 5 at 187.5 mg/kg; 6/6. Format: functional.
For experiment [29], the system named is Mus musculus. The experiment in a line: In vivo antitumor activity against P388 Lymphocytic Leukemia in mice at 1500 mg/kg expressed as T/C value. Type of experiment: functional.
For experiment [30], the system named is Mus musculus. As to the kind of experiment: In vivo antitumor activity against P388 Lymphocytic Leukemia measured as Survivors on day 5 at 1500 mg/kg; 6/6. Type of experiment: functional.
The subject of experiment [31] is Mus musculus. As to the kind of experiment: In vivo antitumor activity against P388 Lymphocytic Leukemia measured as Survivors on day 5 at 750 mg/kg; 6/6. Type of experiment: functional.
Experiment [32] relates to Mus musculus. The experiment in a line: In vivo antitumor activity against P388 Lymphocytic Leukemia in mice at 750 mg/kg expressed as T/C value. Format: functional.
For experiment [33], the system named is Mus musculus. The experiment in a line: In vivo antitumor activity against P388 Lymphocytic Leukemia measured as Survivors on day 5 at 375 mg/kg; 6/6. Format: functional.
Experiment [34] has as its system Mus musculus. The experiment in a line: In vivo antitumor activity against P388 Lymphocytic Leukemia in mice at 375 mg/kg expressed as T/C value.

As a reminder, the T/C is the ratio of treated to control. On to `CC(C)C(O)(C(=O)OCC1CCN2CC[C@@H](O)[C@@H]12)C(C)O.CC(C)C(O)(C(=O)OCC1CC[N+]2([O-])CC[C@@H](O)[C@@H]12)C(C)O` (stereo not given in full), for which the T/C is given as 101% in experiment [1], 120% in [3], 146% in experiment [4] and 118% in experiment [5]. Also, the Survivors in experiment [2] was 5; in experiment [6] it was 6; in experiment [7], 6; in [8], 6.

With `CCC(O)(C(=O)OCC1=CC[N+]2([O-])CC[C@H](OC(=O)[C@@](O)(CC)c3ccccc3)[C@@H]12)c1ccccc1` (stereo not given in full), the Survivors in experiment [9] is recorded as 6; in experiment [13], 5; in experiment [14], 6; in experiment [15] it was 5. For the same compound, the T/C was 107% in experiment [10], 109% in experiment [11], 100% in [12] and 106% in [16].

Consider `CC(C)C(O)(C(=O)O[C@@H]1CCN2CC[C@H](CO)[C@H]12)C(C)O` (stereo not given in full), for which the Weight difference in [17] is given as -1.2. The Survivors in [18], in experiment [20], in experiment [24] and in [25] was 6 in each case. For the same compound, the T/C in experiment [19] is 98%; in experiment [21], 111%; in [22] it was 107%; in experiment [23] it was 105%.

As a reminder, the IC50 is the concentration at which inhibition is half-maximal. In the case of `CC(C)C(O)(C(=O)OCC1CC[N+]2([O-])CC[C@@H](O)[C@@H]12)C(C)O` (stereo not given in full), the T/C amounted to 94% in experiment [26], 106% in experiment [29], 95% in [32] and 106% in [34]. In experiment [27], this compound returned an IC50 of 320 µg/mL (≈ 1010 µM). Moreover, the Survivors in experiment [28], in experiment [30], in [31] and in experiment [33] was 6 throughout.

`CC1C(=O)O[C@@H]2CCN3CC=C(COC(=O)C(C)(O)C1(C)O)[C@H]23` (stereo not given in full) gave a half-inhibitory concentration (IC50) in experiment [27] of 316 µg/mL (≈ 971 µM).
